The text below walks through data of ChEMBL document CHEMBL1828589, “Isoeugenol-based novel potent antioxidants: synthesis and reactivity” (Eur J Med Chem, 2011).

Molecules are shown by their SMILES.

Format in all cases: functional
The nature of experiment [1]: Antioxidant activity assessed as inhibition of linoleic acid lipid peroxidation at 100 ug/ml measured after 6 hrs by ferric thiocynate method. In outline: (§1)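 Mitsuda ferric thiocyanate method. Linoleic acid/Tween 20 emulsion in 0.2 M phosphate pH 7.0, mixed with ethanolic compound and buffer. Incubated at 37 °C in the dark and sampled every 6 h. Aliquot taken into 75% ethanol, 30% ammonium thiocyanate and 0.02 M FeCl2 in 3.5% HCl; A500 read after 3 min. Inhibition % = (Ac−As)/Ac×100 against a no-compound control. Triplicates.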

The nature of experiment [2]: Antioxidant activity assessed as inhibition of linoleic acid lipid peroxidation at 100 ug/ml measured after 12 hrs by ferric thiocynate method. The method in brief:
as §1

A short description of experiment [3]: Antioxidant activity assessed as inhibition of linoleic acid lipid peroxidation at 100 ug/ml measured after 18 hrs by ferric thiocynate method. In outline:
as §1

Experiment [4] in a line: Antioxidant activity assessed as inhibition of linoleic acid lipid peroxidation at 100 ug/ml measured after 24 hrs by ferric thiocynate method. The method in brief: as §1
The nature of experiment [5]: Antioxidant activity assessed as inhibition of linoleic acid lipid peroxidation at 100 ug/ml measured after 30 hrs by ferric thiocynate method. The method in brief: as §1
Experiment [6] is described as follows: Antioxidant activity assessed as inhibition of linoleic acid lipid peroxidation at 100 ug/ml measured after 36 hrs by ferric thiocynate method. In outline: as §1
The subject of experiment [7] is Radical scavenging activity. Put plainly: Antioxidant activity assessed as residual DPPH radical scavenging activity after 30 mins by spectrophotometric analysis. The method in brief: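 Compound in ethanol at 10–40 µg/mL (3 mL) mixed with 1 mL of 0.1 mM ethanolic DPPH. Shaken, then left 30 min at room temperature, read at 517 nm. IC50 (µM) is the concentration giving a 50% fall in absorbance, from regression; three repeats.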
For orientation: The DPPH test is a chemical assay of radical scavenging.

A short description of experiment [8]: Antioxidant activity assessed as residual ABTS+ radical scavenging activity after 30 mins by spectrophotometric analysis. In outline: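 ABTS radical cation formed from 2 mM ABTS and 2.45 mM potassium persulfate in water, kept dark at room temperature for 12 h. Ethanolic compound at 10–30 µg/mL added to the radical solution. Remaining radical read at 734 nm and converted to concentration by a calibration curve (0.033–0.33 mM). IC50 (µM) by regression; three repeats.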

Experiment [9] can be described thus: Antioxidant activity assessed as superoxide radical scavenging activity after 40 mins by Zhishen's method. The method in brief:
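Riboflavin (3×10⁻⁵ M), methionine (1×10⁻² M) and NBT (1×10⁻⁴ M) in 0.05 M phosphate pH 7.8. Illuminated 25 °C for 40 min to form formazan; absorbance at 560 nm, with an unilluminated mixture as control. Compounds tested at 10–40 µg/mL. IC50 (µM) by regression; three repeats.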

Experiment [10] in a line: Antioxidant activity assessed as ferric to ferrous reduction at 10 ug/ml by FRAP assay. In outline: (§2)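 Oyaizu method, adjusted. Diluted compound in ethanol mixed with 0.2 mol/L phosphate buffer pH 6.6 and 1% K3Fe(CN)6, held 50 °C for 20 min. Then 10% trichloroacetic acid added and spun at 10,000g for 10 min. Upper layer mixed with water and 0.1% FeCl3, absorbance read at 700 nm. Mean ± SD of three replicate assays.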

Experiment [11] in a line: Antioxidant activity assessed as ferric to ferrous reduction at 20 ug/ml by FRAP assay. In outline: as §2
The nature of experiment [12]: Antioxidant activity assessed as ferric to ferrous reduction at 30 ug/ml by FRAP assay. In outline:
as §2

A short description of experiment [13]: Antioxidant activity assessed as ferric to ferrous reduction activity at 40 ug/ml by FRAP assay. In outline:
as §2

As to `CCC(c1ccc(O)c(OC)c1)c1ccc(O)cc1O` (configuration not stated), the inhibition (commonly how much of the control response was suppressed) in experiment [1] worked out at 36%; in experiment [2], 75%; in experiment [3], 85%; in [4], 94%; in [5], 97%; in [6], 94%. Also, the half-maximal inhibitory concentration (IC50) – broadly, the concentration at which inhibition is half-maximal – in experiment [7] came out at 6.71 µM; in [8], 10.1 µM; in experiment [9], 15.3 µM. Further, the Activity amounted to 0.27 in [10], 0.32 in experiment [11], 0.36 in [12] and 0.47 in experiment [13].
For the molecule `CCOc1cccc(C(CC)c2ccc(O)c(OC)c2)c1O` (configuration not stated), the inhibition came out at 37% in [1]; 77% in [2]; 89% in experiment [3]; 96% in experiment [4]; 97% in [5]; 96% in [6]. Moreover, the IC50 was determined as 6.19 µM in experiment [7], 7.19 µM in experiment [8] and 13.7 µM in experiment [9]. The Activity is 0.21 in experiment [10], 0.22 in [11], 0.25 in experiment [12] and 0.28 in experiment [13].
For the molecule `CCC(c1ccc(O)c(OC)c1)c1ccccc1O` (configuration not stated), the inhibition came out at 32% in experiment [1]; 75% in experiment [2]; 90% in [3]; 94% in [4]; 97% in experiment [5]; 96% in experiment [6]. The results for the 50% inhibitory concentration (IC50) in experiment [7], in experiment [8] and in [9] were 7.83 µM, 8.53 µM and 10.5 µM, respectively. In addition, the Activity came to 0.26 in [10], 0.27 in experiment [11], 0.3 in [12] and 0.34 in experiment [13].
For the molecule `CCC(c1ccc(O)c(OC)c1)c1cccc(C(C)C)c1O` (configuration not stated), the inhibition in experiment [1] worked out at 38%; in experiment [2], 78%; in [3] it was 88%; in experiment [4] it was 95%; in [5], 97%; in experiment [6], 96%. The 50% inhibitory concentration (IC50) in experiment [7] amounted to 6.3 µM; in [8], 7 µM; in experiment [9], 10.1 µM. Moreover, the Activity was 0.22 in experiment [10], 0.2 in [11], 0.2 in experiment [12] and 0.24 in experiment [13].
As to `CCC(c1ccc(O)c(OC)c1)c1cccc(O)c1O` (configuration not stated), the inhibition in experiment [1] came out at 34%; in experiment [2], 74%; in [3], 90%; in experiment [4], 94%; in experiment [5] it was 97%; in experiment [6], 96%. The values for the IC50 in experiment [7], in experiment [8] and in experiment [9] were 5.8 µM, 8.43 µM and 6.17 µM, respectively. Further, the Activity in [10] stood at 0.49; in experiment [11], 0.54; in [12], 0.58; in [13] it was 0.73.
On to `Cc1cc(C(C)(C)C)c(O)c(C(C)(C)C)c1` [BUTYLATED HYDROXYTOLUENE], for which the inhibition is 47% in [1]; 81% in experiment [2]; 92% in [3]; 97% in [4]; 98% in [5]; 98% in experiment [6]. For the same molecule, the IC50 in experiment [7] came out at 11.5 µM; in experiment [8] it was 10.2 µM; in [9], 28.4 µM. The Activity worked out at 0.27 in experiment [10], 0.39 in experiment [11], 0.5 in experiment [12] and 0.6 in experiment [13].
In the case of `Cc1c(C)c2c(c(C)c1O)CCC(C)(C(=O)O)O2` (configuration not stated) [TROLOX], the inhibition in experiment [1] came out at 35%; in [2] it was 70%; in experiment [3] it was 87%; in [4], 89%; in [5] it was 92%; in experiment [6] it was 86%. Also, the half-maximal inhibitory concentration (IC50) was determined as 5.84 µM in experiment [7], 8 µM in experiment [8] and 61.3 µM in [9]. The Activity in [10] came out at 0.23; in experiment [11], 0.38; in experiment [12] it was 0.56; in [13], 0.72.
As to `C/C=C\c1ccc(O)c(OC)c1` [ISOEUGENOL], the inhibition in experiment [1] stood at 28%; in experiment [2] it was 42%; in [3], 90%; in experiment [4] it was 96%; in experiment [5], 91%; in [6], 82%. For the same molecule, the IC50 in experiment [7] was found to be 40.7 µM; in experiment [8], 8.84 µM; in [9] it was 42.3 µM. Besides, the Activity was found to be 0.32 in [10], 0.37 in experiment [11], 0.41 in [12] and 0.43 in [13].
Regarding `CCC(c1ccc(O)c(O)c1)c1ccc(O)c(OC)c1` (configuration not stated), the inhibition is 37% in experiment [1]; 78% in experiment [2]; 90% in experiment [3]; 96% in experiment [4]; 98% in experiment [5]; 97% in experiment [6]. The concentration for half-maximal inhibition (IC50) in experiment [7] amounted to 5.8 µM; in [8] it was 8.28 µM; in [9], 6.61 µM. The Activity in experiment [10] was determined as 0.43; in experiment [11] it was 0.55; in [12], 0.58; in experiment [13], 0.64.
